Only some compounds are listed: those with a hit (about 1.3% of all), similar ones and a draw of the others.
T cell HTS = modulates CD8 T cell binding to vesicles; 2C CD8+ T cell-vesicle binding, flow cytometry; hits give low values; response (vesicle binding), % at 7 µM; 0.068% of 330,000 active; AID 2052;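 active = response, share of CD8 T cells binding vesicles, and their 90th percentile fluorescence all below set limits, cut at about 80% in these data, passing the limit was not always enough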;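 also: values below 100% mean blocked vesicle binding to the CD8+ T cells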
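Material: 2C TCR transgenic mouse naive CD8+ T cells, MACS-purified. Also added: QL9-charged Drosophila Ld/ICAM-1/B7-1 vesicles. Timing: binding 1.5 h at 37 °C. Measured by: high-throughput flow cytometry with anti-B7-1 and anti-CD8 staining. Read-out: percent CD8+ FL2 mean versus row control. Controls: Unloaded micro-vesicles (low), QL9 vesicles with 0.7% DMSO (high).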
MEX-5 binding = C. elegans MEX-5 TCR-2 RNA binding activity; AID 1832; Q9XUB2; activity score (negative = inhibition of binding), % at 10 µM; 0.38% of 300,000 active; MEX-5/FITC-TCR2 RNA binding, fluorescence polarization; hits give low values;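 active = inhibition past about -25% in most replicates, and total fluorescence under double the plate's negative control median, limit read from the data; inconclusive = replicates evenly split on the limit, or fluorescence at least double controls; inactive = too little inhibition in most replicates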
EBV gp42 inh = blocks Epstein-Barr virus glycoprotein 42 binding. inhibition, % (tested at 21.74 µM). AID 1085. Fluorescence polarization binding assay, mP read-out. 0.42% of 220,000 active; in the data active = inhibition above about 50%
Keap1 Nrf2 FP = disrupts human Keap1 binding to Nrf2 peptide; Q14145; Keap1 Kelch-Nrf2 peptide fluorescence polarization, 1536-well; inhibition, % at 9.4 µM; 0.15% of 340,000 active; in the data active = inhibition above about 12%; inconclusive = no clear call, values can overlap the other calls; inactive = below about 7.3%;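 also: human Keap1 Kelch domain with fluorescein labeled Nrf2 9mer peptide probe; higher means more block of Keap1 binding to Nrf2 peptide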
Target sequence (Q14145 whole entry, looked up, the tested form may be a part): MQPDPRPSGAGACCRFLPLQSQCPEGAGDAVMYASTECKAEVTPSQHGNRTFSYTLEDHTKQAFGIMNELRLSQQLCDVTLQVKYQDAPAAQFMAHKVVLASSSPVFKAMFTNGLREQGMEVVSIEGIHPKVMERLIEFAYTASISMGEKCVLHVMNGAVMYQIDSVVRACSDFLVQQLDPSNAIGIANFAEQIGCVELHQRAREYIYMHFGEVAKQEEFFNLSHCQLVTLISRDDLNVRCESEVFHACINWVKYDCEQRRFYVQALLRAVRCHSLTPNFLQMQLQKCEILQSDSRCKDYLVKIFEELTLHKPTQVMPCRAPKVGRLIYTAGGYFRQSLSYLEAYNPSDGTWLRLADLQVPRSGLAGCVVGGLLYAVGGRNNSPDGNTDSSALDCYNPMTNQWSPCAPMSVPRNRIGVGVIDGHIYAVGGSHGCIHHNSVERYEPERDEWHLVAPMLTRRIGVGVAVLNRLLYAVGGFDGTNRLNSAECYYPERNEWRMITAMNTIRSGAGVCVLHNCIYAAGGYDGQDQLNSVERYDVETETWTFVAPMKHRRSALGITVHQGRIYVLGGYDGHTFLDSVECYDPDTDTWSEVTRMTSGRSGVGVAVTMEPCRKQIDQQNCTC
C-LANA FP = blocks KSHV LANA C-terminal domain binding to DNA; 0.078% of 340,000 active; MBP-C-LANA/FAM-LBS DNA binding, fluorescence polarization; inhibition, % at 9 µM; AID 504423;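 active = highest replicate inhibition at or above 60% at 9 µM, even if other replicates fall short; inactive = all replicates below 60% inhibition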
GRK2 inh = inhibitors of human GRK2 displacing RNA aptamer. P25098. bead flow cytometry, FAM-aptamer displacement from GRK2. inhibition of aptamer binding, % at 10 µM. 0.59% of 330,000 active. AID 488847;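 active = inhibition of aptamer binding above 40%, roughly 3 SD of noise, on plates passing a quality check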;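 also: median bead fluorescence of bound FAM aptamer so fluorescent compounds give negative values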
Each line names hits and unclear results; the compound was inactive in the other large screens.

O=C(NN1C(=O)c2ccccc2NC1c1ccco1)c1ccc([N+](=O)[O-])cc1 (stereo unspecified)	none
O=C(NCc1ccc(Cl)cc1)c1ccc(CNc2c(N3CCCC3)c(=O)c2=O)cc1	T cell HTS 0.0
CN(C)S(=O)(=O)N(CC(=O)NCc1ccccc1)c1ccccc1	none
CC(=O)Nc1ccc(/C=C/C(=O)c2ccc3c(c2)OCCO3)cc1	MEX-5 binding -53.3 (no result: EBV gp42 inh)
Cc1cc(NS(=O)(=O)c2ccc(NC(=O)c3cc4cc(Br)ccc4oc3=O)cc2)no1	EBV gp42 inh 101.2
Cn1c(=O)c(-c2cc(=O)[nH][nH]2)c(O)c2ccccc21	MEX-5 binding -30
Cc1c(O)c2c3c(cccc3c1O)C(=O)N(c1ccccc1)C2=O	MEX-5 binding inconclusive, EBV gp42 inh 83.1
Cn1nc(N2CCN(S(=O)(=O)c3ccccc3)CC2)c(=O)n(C)c1=O	none (no result: MEX-5 binding, EBV gp42 inh)
COC(=O)c1ccc2c(c1O)C(=O)c1ccccc1C2=O	none
CCOc1cc(/C=N/NC(N)=O)ccc1OCC(=O)Nc1ccc(C)c(C)c1	none
CCC(NC(=O)NNC(=O)c1ccncc1)(C(F)(F)F)C(F)(F)F	none
COC(=O)[C@H](CCSC)NC(=O)Nc1cccc(C)c1C	none
O=C(Nc1cccc(S(=O)(=O)N2CCCCC2)c1)c1ccc([N+](=O)[O-])o1	none
COCCCN1C(=O)c2ccc(C(=O)Nc3ccccc3OC)cc2C1=O	none
CCc1cc(C(=O)N2CCCC(CNS(=O)(=O)c3cccs3)C2)n(C)n1 (stereo unspecified)	none
COc1ccc(CCNC(=O)c2ccc(Cl)c(S(=O)(=O)N3CCCC3)c2)cc1	none (no result: MEX-5 binding, EBV gp42 inh)
O=C(CNc1ccccc1)N/N=C/c1c(O)ccc2ccccc12	none (no result: EBV gp42 inh)
Cc1cc(/C=C(\C#N)c2nc3ccccc3[nH]2)c(C)n1C	MEX-5 binding -27.6, EBV gp42 inh 104.8
CN(c1ccc(C(=O)N2CCCCC2)cc1)S(=O)(=O)c1ccccc1	none
Cc1ccc(S(=O)(=O)N2CCC(C)CC2)c([N+](=O)[O-])c1	none
COc1ccc(N2CCN(C(=O)CSc3nnnn3-c3ccc4c(c3)OCCO4)CC2)cc1	none
CC(=O)Nc1ccc(OC(=O)c2cc3cc(Br)cc(Br)c3oc2=O)cc1	GRK2 inh 95.0 (no result: Keap1 Nrf2 FP, C-LANA FP)
Oc1[nH]c(N=C2N=c3ccccc3=N2)c2ccccc12	MEX-5 binding -38
CCOC(=O)c1[nH]cnc1N=Nc1c(O)ccc2ccccc12	EBV gp42 inh 56
O=C(C1COc2ccccc2O1)N1CCN(c2ccc(F)cc2)CC1 (stereo unspecified)	none
CCOC(=O)N1CCN(C(=O)c2ccc(CS(=O)Cc3ccc(C)cc3)o2)CC1 (stereo unspecified)	T cell HTS 42.8 (no result: EBV gp42 inh)
COc1ccc(C2=NOC(C(=O)Nc3ccc4c(c3)OCCO4)C2)c(OC)c1 (stereo unspecified)	none (no result: EBV gp42 inh)
O=C(NCCCn1ccnc1)c1ccc2c(c1)OCCO2	EBV gp42 inh 90
CSCC(C)N1CCC(Oc2cccc(C(=O)NCc3ccccn3)c2)CC1 (stereo unspecified)	MEX-5 binding -29 (no result: EBV gp42 inh)
O=C(CSc1nc(-c2ccc(F)cc2)nc2c1Cc1ccccc1O2)Nc1ccc(C(=O)O)cc1	EBV gp42 inh 74.3 (no result: T cell HTS, MEX-5 binding, GRK2 inh)
CC1(OC(=O)c2cccs2)C(=O)C=C2C=C(c3ccsc3)OC=C2C1=O (stereo unspecified)	MEX-5 binding -26.9 (no result: EBV gp42 inh, Keap1 Nrf2 FP, C-LANA FP)
COc1ccc(CN2CCN(CCc3ccccc3)C(CCO)C2)c(Cl)c1OC (stereo unspecified)	none (no result: EBV gp42 inh)
CN(N=Nc1cccc([N+](=O)[O-])c1)c1ccccc1	none (no result: EBV gp42 inh)
Cc1cc(C)cc(OCC(=O)N/N=C/c2ccncc2)c1	GRK2 inh 55
C=CCn1c(=O)/c(=C/c2ccc(O)cc2)s/c1=C(/C#N)c1nnc2n1CCCCC2	none (no result: MEX-5 binding)
Cc1cccc2sc(NNC(=O)c3cc(=O)c4ccccc4o3)nc12	MEX-5 binding -79.1
COc1nc(Nc2ccc(C(C)C)cc2)nc(OC)n1	T cell HTS 0.0
O=C(N/N=C/C=C/c1ccc([N+](=O)[O-])cc1)c1cccs1	MEX-5 binding -72
